# Measurements reported in ChEMBL document CHEMBL1142894, “Preparation of 5-aryl-3-alkylthio-l,2,4-triazoles and corresponding sulfones with antiinflammatory-analgesic activity” (Bioorg Med Chem, 2007).
# Active and inactive are the calls of the source. The calls are words filed in the database; no cut-off is given here.
# Experiments:
# [1] = test system: Mus musculus; assay: Acute toxicity in Swiss albino mouse assessed as lethal effect at 100 mg/kg/day, po after 72 hrs; format: organism-based; design: route oral; settings: in vivo
# Summary of the method: (§1)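 Oral single dose suspended in 0.5% carboxymethylcellulose, given after a 24 h fast; food and water returned 1 h after dosing. Vehicle-only controls. Mice observed at 1 h, then once daily for 72 h, for toxic signs and mortality.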
# [2] = test system: Mus musculus; assay: Antiinflammatory activity against carrageenan-induced paw edema in Swiss albino mouse assessed as swelling thickness at 100 mg/kg, po after 270 mins; format: functional
# Summary of the method: (§2)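 Oral dosing in 0.5% CMC; vehicle to controls. Then carrageenan (0.5 mg/25 ll, freshly suspended in 154 mM saline) injected into the right hind paw subplantar tissue; saline into the left paw. Right-left footpad thickness difference measured by dial gauge calliper every 90 min over 6 h. Inhibition % is relative to vehicle control. n = 6; mean ± SEM.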
# [3] = test system: Mus musculus; assay: Antiinflammatory activity against carrageenan-induced paw edema in Swiss albino mouse assessed as swelling thickness at 100 mg/kg, po after 90 mins; format: functional; summary of the method: as §2
# [4] = test system: Mus musculus; assay: Antiinflammatory activity against carrageenan-induced paw edema in Swiss albino mouse assessed as swelling thickness at 100 mg/kg, po after 180 mins; format: functional; summary of the method: as §2
# [5] = test system: Mus musculus; assay: Analgesic activity against p-benzoquinone-induced abdominal constriction in Swiss albino mouse assessed as number of writhings at 100 mg/kg, po; format: functional, Abdomen
# Summary of the method: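 Test samples given orally in 0.5% CMC; vehicle to controls. 60 min later, 2.5% (v/v) p-benzoquinone in distilled water, 0.1 ml/10 g, given i.p. Mice housed singly; writhes counted for 15 min starting 5 min after injection. Activity is % change from vehicle controls. n = 6; mean ± SEM.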
# [6] = test system: Mus musculus; assay: Acute toxicity in Swiss albino mouse assessed as lethal effect at 200 mg/kg/day, po after 72 hrs; format: organism-based; design: route oral; settings: in vivo; summary of the method: as §1
# [7] = test system: Mus musculus; assay: Acute toxicity in Swiss albino mouse assessed as lethal effect at 50 mg/kg/day, po after 72 hrs; format: organism-based; design: route oral; settings: in vivo; summary of the method: as §1
# [8] = test system: Mus musculus; assay: Antiinflammatory activity against carrageenan-induced paw edema in Swiss albino mouse assessed as swelling thickness at 100 mg/kg, po after 360 mins; format: functional; summary of the method: as §2
# [9] = test system: Mus musculus; assay: Acute toxicity in Swiss albino mouse assessed as lethal effect at 25 mg/kg/day, po after 72 hrs; format: organism-based; design: route oral; settings: in vivo; summary of the method: as §1
# [10] = test system: Mus musculus; assay: Gastric-ulcerogenic effect in Swiss albino mouse assessed as lesions at 100 mg/kg, po; format: functional, organism-based; design: dose 100 mg/kg
# Summary of the method: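 Mice killed under deep ether anesthesia 3 h after the writhing test; the oral dose in 0.5% CMC was the one used in that test. Stomachs removed, opened along the great curvature and examined under a dissecting microscope for lesions or bleeding. Reported as ratio of ulceration; n = 6.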
# [11] = test system: Mus musculus; assay: Inhibition of p-benzoquinone-induced writhing in Swiss albino mouse at 100 mg/kg, po relative to control; format: functional
# Summary of the method: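 Mice, n = 6 per group, dosed orally with a suspension in 0.5% sodium CMC. 60 min later, 0.1 ml/10 g of 2.5% […] p-benzoquinone in distilled water given ip. Abdominal writhes counted per animal for 15 min, starting 5 min after injection. Expressed as % change in mean writhing count versus vehicle controls.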
# [12] = test system: Mus musculus; assay: Inhibition of carrageenan-induced paw edema in Swiss albino mouse at 100 mg/kg, po after 90 mins relative to control; format: functional; settings: 1.5 h; summary of the method: as §2
# [13] = test system: Mus musculus; assay: Inhibition of carrageenan-induced paw edema in Swiss albino mouse at 100 mg/kg, po after 270 mins relative to control; format: functional; settings: 4.5 h; summary of the method: as §2
# [14] = test system: Mus musculus; assay: Inhibition of carrageenan-induced paw edema in Swiss albino mouse at 100 mg/kg, po after 180 mins relative to control; format: functional; settings: 3 h; summary of the method: as §2
Compound,Activity [1],Activity [2],Activity [3],Activity [4],Activity [5],Activity [6],Activity [7],Activity [8],Activity [9],Activity [10],inhibition in vivo at 100 mg/kg [11] [%],inhibition in vivo at 100 mg/kg [12] [%],inhibition in vivo at 100 mg/kg [13] [%],inhibition in vivo at 100 mg/kg [14] [%]
CSc1nc(-c2ccc(Br)cc2)n[nH]1,Non-toxic,63.3 10^-2mm,46.9 10^-2mm,54.1 10^-2mm,58.9,Non-toxic,Non-toxic,70.9 10^-2mm,Non-toxic,–,–,–,–,–
CCSc1nc(-c2ccc(Br)cc2)n[nH]1,Non-toxic,78.2 10^-2mm,59.6 10^-2mm,69.2 10^-2mm,49.2,Non-toxic,Non-toxic,88.3 10^-2mm,Non-toxic,–,–,–,–,–
CS(=O)(=O)c1nc(-c2ccc(Br)cc2)n[nH]1,Non-toxic,59.5 10^-2mm,51.2 10^-2mm,55.2 10^-2mm,49.4,Non-toxic,Non-toxic,64 10^-2mm,Non-toxic,–,–,–,–,–
CCSc1nc(-c2cccc(Br)c2)n[nH]1,Non-toxic,55.3 10^-2mm,48.5 10^-2mm,52.3 10^-2mm,51.5,Non-toxic,Non-toxic,58.3 10^-2mm,Non-toxic,Active,–,–,–,–
CS(=O)(=O)c1nc(-c2cccc(Br)c2)n[nH]1,Non-toxic,65.8 10^-2mm,48.2 10^-2mm,55.9 10^-2mm,48.2,Non-toxic,Non-toxic,80.5 10^-2mm,Non-toxic,Active,–,–,–,–
CCS(=O)(=O)c1nc(-c2cccc(Br)c2)n[nH]1,Non-toxic,85.6 10^-2mm,68.8 10^-2mm,74.9 10^-2mm,45.2,Non-toxic,Non-toxic,91.7 10^-2mm,Non-toxic,–,4.4,–,–,–
CSc1nc(-c2cccc(Br)c2)n[nH]1,Non-toxic,67.7 10^-2mm,47.5 10^-2mm,57.3 10^-2mm,46.8,Non-toxic,Non-toxic,79.5 10^-2mm,Non-toxic,Active,1.1,–,–,–
CS(=O)(=O)c1nc(-c2ccccc2)n[nH]1,Non-toxic,47.5 10^-2mm,44.2 10^-2mm,45.2 10^-2mm,37.4,Non-toxic,Non-toxic,56.7 10^-2mm,Non-toxic,Active,20.9,1.3,19.2,12.2
CSc1n[nH]c(-c2ccc(Cl)cc2)n1,Non-toxic,–,–,–,–,Non-toxic,Non-toxic,–,Non-toxic,–,–,–,–,–
CCSc1nc(-c2ccccc2)n[nH]1,Non-toxic,51.2 10^-2mm,46 10^-2mm,48.3 10^-2mm,46.1,Non-toxic,Non-toxic,54.7 10^-2mm,Non-toxic,Active,2.5,–,–,–
